Experimental data published in ChEMBL document CHEMBL1649124, “Genetic variability among ampC genes from acinetobacter genomic species 3” (Antimicrob Agents Chemother, 2009).
Values after ≈ are worked out from the molar mass of the structure shown. Residues, ends and D or L forms follow the SMILES beside them. *: point of attachment. βNA = c1ccc2cc(N*)ccc2c1

Tests used:
Format in all cases: functional
Escherichia coli [1] = assay: Antibacterial activity against Escherichia coli DH5alpha carrying ampC gene of Acinetobacter genomosp. 3 isolate 109 by Etest method
Method in brief: (§1)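 E. coli DH5α expressing the AG3 isolate ampC gene, PCR-amplified (high-fidelity system, 28 cycles) and cloned into BamHI/HindIII sites of pBGS18 (kanamycin marker) under the CTX-M-14 β-lactamase promoter. Grown at 37°C in LB, with kanamycin 50 µg/ml when needed. β-Lactam MICs determined by Etest per the manufacturer's instructions.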

Escherichia coli [2] = assay: Antibacterial activity against Escherichia coli DH5alpha by Etest method
Method in brief: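 E. coli DH5α host strain, grown at 37°C in LB medium. MICs of β-lactams determined by Etest following the manufacturer's instructions.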

Escherichia coli [3] = assay: Antibacterial activity against Escherichia coli DH5alpha carrying ampC gene of Acinetobacter genomosp. 3 isolate 195 by Etest method; method in brief: as §1
Escherichia coli [4] = assay: Antibacterial activity against Escherichia coli DH5alpha carrying ampC gene of Acinetobacter genomosp. 3 isolate 56 by Etest method; method in brief: as §1
Escherichia coli [5] = assay: Antibacterial activity against Escherichia coli DH5alpha carrying ampC gene of Acinetobacter genomosp. 3 isolate 69 by Etest method; method in brief: as §1
Escherichia coli [6] = assay: Antibacterial activity against Escherichia coli DH5alpha carrying ampC gene of Acinetobacter genomosp. 3 isolate 65 by Etest method; method in brief: as §1
Escherichia coli [7] = assay: Antibacterial activity against Escherichia coli DH5alpha carrying ampC gene of Acinetobacter genomosp. 3 isolate 103 by Etest method; method in brief: as §1
Acinetobacter pittii [8] = assay: Antibacterial activity against Acinetobacter genomosp. 3 isolate 20 by Etest method
Method in brief: (§2)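 MICs for AG3 clinical isolates were read by Etest following the manufacturer's instructions. Isolates were stored at –80°C in 10% Brucella glycerol broth before testing.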

Acinetobacter pittii [9] = assay: Antibacterial activity against Acinetobacter genomosp. 3 isolate 103 by Etest method; method in brief: as §2
Escherichia coli [10] = assay: Antibacterial activity against Escherichia coli DH5alpha carrying ampC gene of Acinetobacter genomosp. 3 isolate 20 by Etest method; method in brief: as §1
Escherichia coli [11] = assay: Antibacterial activity against Escherichia coli DH5alpha carrying ampC gene of Acinetobacter genomosp. 3 isolate 14 by Etest method; method in brief: as §1
Acinetobacter pittii [12] = assay: Antibacterial activity against Acinetobacter genomosp. 3 isolate 14 by Etest method; method in brief: as §2
Acinetobacter pittii [13] = assay: Antibacterial activity against Acinetobacter genomosp. 3 isolate 109 by Etest method; method in brief: as §2
Acinetobacter pittii [14] = assay: Antibacterial activity against Acinetobacter genomosp. 3 isolate 195 by Etest method; method in brief: as §2
Acinetobacter pittii [15] = assay: Antibacterial activity against Acinetobacter genomosp. 3 isolate 21 by Etest method; method in brief: as §2
Acinetobacter pittii [16] = assay: Antibacterial activity against Acinetobacter genomosp. 3 isolate 67 by Etest method; method in brief: as §2
Acinetobacter pittii [17] = assay: Antibacterial activity against Acinetobacter genomosp. 3 isolate 65 by Etest method; method in brief: as §2
Acinetobacter pittii [18] = assay: Antibacterial activity against Acinetobacter genomosp. 3 isolate 90 by Etest method; method in brief: as §2
Acinetobacter pittii [19] = assay: Antibacterial activity against Acinetobacter genomosp. 3 isolate 128 by Etest method; method in brief: as §2
Acinetobacter pittii [20] = assay: Antibacterial activity against Acinetobacter genomosp. 3 isolate 52 by Etest method; method in brief: as §2
Acinetobacter pittii [21] = assay: Antibacterial activity against Acinetobacter genomosp. 3 isolate 243 by Etest method; method in brief: as §2
Acinetobacter pittii [22] = assay: Antibacterial activity against Acinetobacter genomosp. 3 isolate 69 by Etest method; method in brief: as §2
Acinetobacter pittii [23] = assay: Antibacterial activity against Acinetobacter genomosp. 3 isolate 56 by Etest method; method in brief: as §2
Acinetobacter pittii [24] = assay: Antibacterial activity against Acinetobacter genomosp. 3 isolate 60 by Etest method; method in brief: as §2

Structure (SMILES): CC1(C)S[C@@H]2[C@H](NC(=O)[C@H](N)c3ccccc3)C(=O)N2[C@H]1C(=O)O [AMPICILLIN]
- MIC (Escherichia coli [1]): 64 µg/mL (≈ 183 µM)
- MIC (Escherichia coli [2]): 3 µg/mL (≈ 8.59 µM)
- MIC (Escherichia coli [3]): 96 µg/mL (≈ 275 µM)
- MIC (Escherichia coli [4]): 96 µg/mL (≈ 275 µM)
- MIC (Escherichia coli [5]): 96 µg/mL (≈ 275 µM)
- MIC (Escherichia coli [6]): 32 µg/mL (≈ 91.6 µM)
- MIC (Escherichia coli [7]): 128 µg/mL (≈ 366 µM)
- MIC (Acinetobacter pittii [8]): > 256 µg/mL
- MIC (Acinetobacter pittii [9]): > 256 µg/mL
- MIC (Escherichia coli [10]): 96 µg/mL (≈ 275 µM)
- MIC (Escherichia coli [11]): 128 µg/mL (≈ 366 µM)

Structure (SMILES): CO/N=C(\C(=O)N[C@@H]1C(=O)N2C(C(=O)[O-])=C(C[N+]3(C)CCCC3)CS[C@H]12)c1csc(N)n1
- MIC (Acinetobacter pittii [12]): 3 µg/mL
- MIC (Acinetobacter pittii [13]): 2 µg/mL
- MIC (Escherichia coli [1]): 0.023 µg/mL (≈ 0.0479 µM)
- MIC (Acinetobacter pittii [14]): 6 µg/mL
- MIC (Acinetobacter pittii [15]): 12 µg/mL
- MIC (Escherichia coli [2]): 0.016 µg/mL (≈ 0.0333 µM)
- MIC (Acinetobacter pittii [16]): 4 µg/mL
- MIC (Acinetobacter pittii [17]): 3 µg/mL
- MIC (Escherichia coli [3]): 0.032 µg/mL (≈ 0.0666 µM)
- MIC (Acinetobacter pittii [18]): 16 µg/mL
- MIC (Escherichia coli [4]): 0.023 µg/mL (≈ 0.0479 µM)
- MIC (Escherichia coli [5]): 0.023 µg/mL (≈ 0.0479 µM)
- MIC (Acinetobacter pittii [19]): 2 µg/mL
- MIC (Escherichia coli [6]): 0.032 µg/mL (≈ 0.0666 µM)
- MIC (Acinetobacter pittii [20]): 2 µg/mL
- MIC (Escherichia coli [7]): 0.032 µg/mL (≈ 0.0666 µM)
- MIC (Acinetobacter pittii [21]): 3 µg/mL
- MIC (Acinetobacter pittii [8]): 4 µg/mL
- MIC (Acinetobacter pittii [22]): 3 µg/mL
- MIC (Acinetobacter pittii [9]): 3 µg/mL
- MIC (Escherichia coli [10]): 0.19 µg/mL (≈ 0.395 µM)
- MIC (Acinetobacter pittii [23]): 2 µg/mL
- MIC (Escherichia coli [11]): 0.023 µg/mL (≈ 0.0479 µM)
- MIC (Acinetobacter pittii [24]): 4 µg/mL

Structure (SMILES): N#CC(C#N)=NNc1cccc(Cl)c1 [CARBONYL CYANIDE M-CHLOROPHENYLHYDRAZONE]
- MIC (Acinetobacter pittii [12]): 400 µM
- MIC (Acinetobacter pittii [13]): > 400 µM
- MIC (Acinetobacter pittii [14]): > 400 µM
- MIC (Acinetobacter pittii [15]): > 400 µM
- MIC (Acinetobacter pittii [16]): > 400 µM
- MIC (Acinetobacter pittii [17]): > 400 µM
- MIC (Acinetobacter pittii [18]): > 400 µM
- MIC (Acinetobacter pittii [19]): > 400 µM
- MIC (Acinetobacter pittii [20]): > 400 µM
- MIC (Acinetobacter pittii [21]): 400 µM
- MIC (Acinetobacter pittii [8]): 400 µM
- MIC (Acinetobacter pittii [22]): > 400 µM
- MIC (Acinetobacter pittii [9]): > 400 µM
- MIC (Acinetobacter pittii [23]): > 400 µM
- MIC (Acinetobacter pittii [24]): > 400 µM

Structure (SMILES): Cl.Cl.N=C(N)NCCC[C@H](NC(=O)[C@@H](N)Cc1ccccc1)C(=O)Nc1ccc2ccccc2c1 (H-Phe-Arg-βNA)
- MIC (Acinetobacter pittii [12]): > 400 µg/mL
- MIC (Acinetobacter pittii [13]): 400 µg/mL
- MIC (Acinetobacter pittii [14]): 400 µg/mL
- MIC (Acinetobacter pittii [15]): > 400 µg/mL
- MIC (Acinetobacter pittii [16]): 400 µg/mL
- MIC (Acinetobacter pittii [17]): > 400 µg/mL
- MIC (Acinetobacter pittii [18]): > 400 µg/mL
- MIC (Acinetobacter pittii [19]): 400 µg/mL
- MIC (Acinetobacter pittii [20]): 400 µg/mL
- MIC (Acinetobacter pittii [21]): > 400 µg/mL
- MIC (Acinetobacter pittii [8]): > 400 µg/mL
- MIC (Acinetobacter pittii [22]): 400 µg/mL
- MIC (Acinetobacter pittii [9]): 400 µg/mL
- MIC (Acinetobacter pittii [23]): > 400 µg/mL
- MIC (Acinetobacter pittii [24]): 400 µg/mL

Structure (SMILES): CO[C@@]1(NC(=O)Cc2cccs2)C(=O)N2C(C(=O)O)=C(COC(N)=O)CS[C@@H]21 [CEFOXITIN]
- MIC (Acinetobacter pittii [12]): > 256 µg/mL
- MIC (Acinetobacter pittii [13]): > 256 µg/mL
- MIC (Escherichia coli [1]): 24 µg/mL (≈ 56.1 µM)
- MIC (Acinetobacter pittii [14]): > 256 µg/mL
- MIC (Acinetobacter pittii [15]): > 256 µg/mL
- MIC (Escherichia coli [2]): 2 µg/mL (≈ 4.68 µM)
- MIC (Acinetobacter pittii [16]): > 256 µg/mL
- MIC (Acinetobacter pittii [17]): 128 µg/mL
- MIC (Escherichia coli [3]): 24 µg/mL (≈ 56.1 µM)
- MIC (Acinetobacter pittii [18]): 128 µg/mL
- MIC (Escherichia coli [4]): 16 µg/mL (≈ 37.4 µM)
- MIC (Escherichia coli [5]): 16 µg/mL (≈ 37.4 µM)
- MIC (Acinetobacter pittii [19]): 128 µg/mL
- MIC (Escherichia coli [6]): 3 µg/mL (≈ 7.02 µM)
- MIC (Acinetobacter pittii [20]): > 256 µg/mL
- MIC (Escherichia coli [7]): 32 µg/mL (≈ 74.9 µM)
- MIC (Acinetobacter pittii [21]): 48 µg/mL
- MIC (Acinetobacter pittii [8]): > 256 µg/mL
- MIC (Acinetobacter pittii [22]): > 256 µg/mL
- MIC (Acinetobacter pittii [9]): 192 µg/mL
- MIC (Escherichia coli [10]): 32 µg/mL (≈ 74.9 µM)
- MIC (Acinetobacter pittii [23]): 64 µg/mL
- MIC (Escherichia coli [11]): 32 µg/mL (≈ 74.9 µM)
- MIC (Acinetobacter pittii [24]): > 256 µg/mL

Structure (SMILES): CO/N=C(\C(=O)N[C@@H]1C(=O)N2C(C(=O)O)=C(COC(C)=O)CS[C@H]12)c1csc(N)n1 [CEFOTAXIME]
- MIC (Acinetobacter pittii [12]): 24 µg/mL
- MIC (Acinetobacter pittii [13]): 16 µg/mL
- MIC (Escherichia coli [1]): 0.38 µg/mL (≈ 0.834 µM)
- MIC (Acinetobacter pittii [14]): 24 µg/mL
- MIC (Acinetobacter pittii [15]): 24 µg/mL
- MIC (Escherichia coli [2]): 0.064 µg/mL (≈ 0.141 µM)
- MIC (Acinetobacter pittii [16]): 16 µg/mL
- MIC (Acinetobacter pittii [17]): 12 µg/mL
- MIC (Escherichia coli [3]): 0.75 µg/mL (≈ 1.65 µM)
- MIC (Acinetobacter pittii [18]): 12 µg/mL
- MIC (Escherichia coli [4]): 0.38 µg/mL (≈ 0.834 µM)
- MIC (Escherichia coli [5]): 0.38 µg/mL (≈ 0.834 µM)
- MIC (Acinetobacter pittii [19]): 12 µg/mL
- MIC (Escherichia coli [6]): 25 µg/mL (≈ 54.9 µM)
- MIC (Acinetobacter pittii [20]): 12 µg/mL
- MIC (Escherichia coli [7]): 0.75 µg/mL (≈ 1.65 µM)
- MIC (Acinetobacter pittii [21]): 16 µg/mL
- MIC (Acinetobacter pittii [8]): 16 µg/mL
- MIC (Acinetobacter pittii [22]): 16 µg/mL
- MIC (Acinetobacter pittii [9]): 16 µg/mL
- MIC (Escherichia coli [10]): 0.125 µg/mL (≈ 0.274 µM)
- MIC (Acinetobacter pittii [23]): 4 µg/mL
- MIC (Escherichia coli [11]): 0.75 µg/mL (≈ 1.65 µM)
- MIC (Acinetobacter pittii [24]): 24 µg/mL
